According to ChEMBL document CHEMBL3813689, “Discovery of Potent Benzofuran-Derived Diapophytoene Desaturase (CrtN) Inhibitors with Enhanced Oral Bioavailability for the Treatment of Methicillin-Resistant Staphylococcus aureus (MRSA) Infections” (J Med Chem, 2016):
The source made the active and inactive calls. The calls are words filed in the database; no cut-off is given here.

Assays:
[1] = molecular target: T1, 4,4'-diapophytoene desaturase (4,4'-diaponeurosporene-forming) (Staphylococcus aureus (strain Newman), UniProt O07855); assay: Inhibition of Staphylococcus aureus Newman 6His-tagged CrtN expressed in Escherichia coli BL21(DE3) using diapophytoene as substrate assessed as pigment formation after overnight incubation by spectrophotometric method; design: species or system Staphylococcus aureus subsp. aureus str. Newman
T1 sequence (O07855 whole entry): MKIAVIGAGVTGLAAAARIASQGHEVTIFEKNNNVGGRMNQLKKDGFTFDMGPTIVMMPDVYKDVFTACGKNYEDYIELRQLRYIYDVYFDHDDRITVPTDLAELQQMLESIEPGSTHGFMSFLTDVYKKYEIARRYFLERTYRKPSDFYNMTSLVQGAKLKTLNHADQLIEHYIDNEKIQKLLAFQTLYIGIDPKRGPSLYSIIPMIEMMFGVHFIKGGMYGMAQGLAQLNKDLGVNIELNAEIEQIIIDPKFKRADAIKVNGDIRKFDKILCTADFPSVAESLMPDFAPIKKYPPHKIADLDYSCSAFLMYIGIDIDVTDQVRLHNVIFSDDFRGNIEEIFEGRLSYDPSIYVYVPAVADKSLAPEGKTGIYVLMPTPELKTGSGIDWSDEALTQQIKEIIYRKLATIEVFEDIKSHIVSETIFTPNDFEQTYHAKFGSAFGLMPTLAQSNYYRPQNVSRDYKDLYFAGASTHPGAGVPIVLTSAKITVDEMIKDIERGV
How it was run: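 Lysate of E. coli BL21(DE3) expressing 6His-CrtN (IPTG 0.5 mM, 16 °C overnight), ~1.41 mg CrtN per reaction, with diapophytoene–phosphatidylcholine emulsion in 0.02 M HEPES pH 7.5 plus FAD. Anaerobic via glucose oxidase 20 U/mL, catalase 20000 U/mL, glucose 2 mM (final). Started with lysate, overnight at 37 °C; triplicate.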

Staphylococcus aureus [2] = assay: Inhibition of staphyloxanthin pigment formation in methicillin-resistant Staphylococcus aureus USA400 MW2 after 48 hrs by spectrophotometric method; type: functional, organism-based; details: MW2, 48 h
How it was run: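 MRSA grown in 4 mL TSB with 40 µL compound (2-fold serial dilutions from 20 mM DMSO stock) at 37 °C for 48 h, triplicate. Cells washed twice in PBS, pigment extracted with methanol, OD450 measured; IC50 from dose-response fit.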

Staphylococcus aureus [3] = assay: Antibacterial activity against Staphylococcus aureus USA400 MW2 infected Balb/c mouse assessed as reduction of bacterial survival in kidney at 1.3 mg, ip bid administered for 4.5 days followed by bacterial infection measured after 5 days; type: functional, organism-based
How it was run: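 Female BALB/c mice, 6–8 weeks. Compound in sterile water ip once and every 12 h for 108 h, total 50 or 200 mg/kg; water controls. Infected 12 h after first dose with 4 × 10^7 CFU USA400 MW2 (100 µL). Killed 5 days post infection; liver or kidney CFU counted on TSA after homogenising in PBS/0.1% Triton X-100. n = 13; two-tailed Mann-Whitney.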

[4] = molecular target: Voltage-gated inwardly rectifying potassium channel KCNH2 (Homo sapiens, UniProt Q12809); assay: Inhibition of human ERG expressed in CHO cells by Qpatch-clamp method; type: cell-based
[5] = Cytotoxicity against human WI38 cells measure after 72 hrs by SRB assay; type: cell-based; details: WI-38, 72 h
Staphylococcus aureus [6] = assay: Antibacterial activity against Staphylococcus aureus Newman infected Balb/c mouse assessed as reduction of bacterial survival in heart at 5.2 mg, ip bid administered for 4.5 days followed by bacterial infection measured after 5 days; type: functional
How it was run: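 Female BALB/c mice, 6–8 weeks, dosed ip with compound in sterile water once and every 12 h for 108 h; water vehicle controls. Challenged 12 h after first dose with 1 × 10^7 CFU Newman by retro-orbital injection. Kidneys and hearts homogenised in PBS/0.1% Triton X-100 and plated on TSA for CFU. n = 13 mice; two-tailed Mann-Whitney.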

Staphylococcus aureus [7] = assay: Sensitization of Staphylococcus aureus Newman to immune clearance in human whole blood assessed as reduction in bacterial survival at 1 uM […] relative to control; type: functional

Sequence of Voltage-gated inwardly rectifying potassium channel KCNH2 (Q12809 whole entry): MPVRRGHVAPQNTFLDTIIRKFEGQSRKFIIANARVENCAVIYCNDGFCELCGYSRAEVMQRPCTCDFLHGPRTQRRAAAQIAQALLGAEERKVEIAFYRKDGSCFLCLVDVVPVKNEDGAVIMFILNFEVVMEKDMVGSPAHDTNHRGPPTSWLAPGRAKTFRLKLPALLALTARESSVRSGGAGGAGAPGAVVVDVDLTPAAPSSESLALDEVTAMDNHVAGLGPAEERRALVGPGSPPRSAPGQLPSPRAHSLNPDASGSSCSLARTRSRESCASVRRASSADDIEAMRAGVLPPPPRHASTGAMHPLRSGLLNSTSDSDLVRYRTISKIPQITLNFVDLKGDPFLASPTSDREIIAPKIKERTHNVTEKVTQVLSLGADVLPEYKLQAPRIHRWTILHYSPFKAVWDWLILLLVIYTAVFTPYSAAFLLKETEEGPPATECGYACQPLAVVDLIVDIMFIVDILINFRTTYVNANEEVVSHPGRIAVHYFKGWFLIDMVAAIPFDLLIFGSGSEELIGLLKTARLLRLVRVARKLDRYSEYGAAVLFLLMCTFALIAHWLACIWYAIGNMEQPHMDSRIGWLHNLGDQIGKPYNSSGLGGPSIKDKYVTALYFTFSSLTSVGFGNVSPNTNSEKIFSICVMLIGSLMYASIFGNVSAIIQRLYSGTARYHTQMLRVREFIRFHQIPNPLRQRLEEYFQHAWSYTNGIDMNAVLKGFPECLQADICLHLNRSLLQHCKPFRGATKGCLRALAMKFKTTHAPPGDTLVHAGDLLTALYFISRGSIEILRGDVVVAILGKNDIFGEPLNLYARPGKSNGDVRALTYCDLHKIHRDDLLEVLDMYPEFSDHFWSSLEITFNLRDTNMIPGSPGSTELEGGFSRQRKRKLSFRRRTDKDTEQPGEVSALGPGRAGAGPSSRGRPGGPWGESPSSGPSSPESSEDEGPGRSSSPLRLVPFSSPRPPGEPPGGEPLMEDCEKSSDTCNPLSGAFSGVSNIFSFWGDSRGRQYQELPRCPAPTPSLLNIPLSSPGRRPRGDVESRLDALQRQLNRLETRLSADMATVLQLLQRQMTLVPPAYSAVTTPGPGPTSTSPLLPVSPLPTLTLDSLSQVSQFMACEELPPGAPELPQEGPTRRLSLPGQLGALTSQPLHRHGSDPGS

With `CN(C/C=C/c1ccc(C(F)(F)F)cc1)Cc1cccc2ccoc12.Cl` the IC50 [1] was 339 nM, the IC50 (Staphylococcus aureus [2]) was 5.45 nM and the Activity (Staphylococcus aureus [3]) was “Active”. It also gave an IC50 [4] of 3710 nM, an IC50 [5] of 47900 nM and an Activity (Staphylococcus aureus [6]) of 1.01 deltalog10CFU. The “fold change (FC)” value (Staphylococcus aureus [7]) was 33.
